Results on six compounds are retold here after ChEMBL document CHEMBL1629465, “Efficient synthesis of novel 1,2,4-triazole fused acyclic and 21-28 membered macrocyclic and/or lariat macrocyclic oxaazathia crown compounds with potential antimicrobial activity” (2010).

Assay type in all cases: functional
Holding throughout (details): read-out: DIZ

For assay [1], the system named is Aspergillus fumigatus. The assay can be described thus: Antimicrobial activity against Aspergillus fumigatus RCMB 002008 at 1 mg/ml by agar diffusion technique. In a few lines:
(§1)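 Agar well diffusion. Test compounds and reference standard drugs were diluted to 5.0, 2.5 and 1.0 mg/mL and applied to 0.6 cm wells. Inhibition zone beyond the control was scored as 0 (no inhibition), + (0.1–0.5 cm), ++ (0.6–1.0 cm) or +++ (1.0–1.5 cm).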
(In general: A growth-free zone around the sample is the usual read-out of agar diffusion tests.)

For assay [2], the system named is Aspergillus fumigatus. As to the kind of experiment: Antimicrobial activity against Aspergillus fumigatus RCMB 002008 at 2.5 mg/ml by agar diffusion technique. The essentials: as §1
In assay [3] the test system is Aspergillus fumigatus. The assay can be described thus: Antimicrobial activity against Aspergillus fumigatus RCMB 002008 at 5 mg/ml by agar diffusion technique. In a few lines: as §1
Assay [4] deals with Penicillium italicum. The assay can be described thus: Antimicrobial activity against Penicillium italicum RCMB 001018 at 1 mg/ml by agar diffusion technique. The essentials: as §1
Assay [5] relates to Penicillium italicum. As to the kind of experiment: Antimicrobial activity against Penicillium italicum RCMB 001018 at 2.5 mg/ml by agar diffusion technique. The essentials:
as §1

Assay [6] concerns Penicillium italicum. As to the kind of experiment: Antimicrobial activity against Penicillium italicum RCMB 001018 at 5 mg/ml by agar diffusion technique. The essentials:
as §1

The subject of assay [7] is Syncephalastrum racemosum. As to the kind of experiment: Antimicrobial activity against Syncephalastrum racemosum RCMB 016001 at 1 mg/ml by agar diffusion technique. In a few lines: as §1
Assay [8] has as its system Syncephalastrum racemosum. The assay can be described thus: Antimicrobial activity against Syncephalastrum racemosum RCMB 016001 at 2.5 mg/ml by agar diffusion technique. In a few lines:
as §1

For assay [9], the system named is Syncephalastrum racemosum. The assay can be described thus: Antimicrobial activity against Syncephalastrum racemosum RCMB 016001 at 5 mg/ml by agar diffusion technique. The essentials:
as §1

Assay [10] deals with Candida albicans. As to the kind of experiment: Antimicrobial activity against Candida albicans RCMB 005003 at 1 mg/ml by agar diffusion technique. In a few lines:
as §1

In assay [11] the test system is Candida albicans. The assay can be described thus: Antimicrobial activity against Candida albicans RCMB 005003 at 2.5 mg/ml by agar diffusion technique. In a few lines:
as §1

For assay [12], the system named is Candida albicans. The assay can be described thus: Antimicrobial activity against Candida albicans RCMB 005003 at 5 mg/ml by agar diffusion technique. The essentials: as §1
The test system of assay [13] is Staphylococcus aureus. The assay can be described thus: Antimicrobial activity against Staphylococcus aureus RCMB 106001 at 1 mg/ml by agar diffusion technique. The essentials:
as §1

Assay [14] concerns Staphylococcus aureus. As to the kind of experiment: Antimicrobial activity against Staphylococcus aureus RCMB 106001 at 2.5 mg/ml by agar diffusion technique. In a few lines: as §1
Assay [15] concerns Staphylococcus aureus. As to the kind of experiment: Antimicrobial activity against Staphylococcus aureus RCMB 106001 at 5 mg/ml by agar diffusion technique. In a few lines: as §1
Assay [16] deals with Pseudomonas aeruginosa. The assay can be described thus: Antimicrobial activity against Pseudomonas aeruginosa RCMB 102002 at 1 mg/ml by agar diffusion technique. In a few lines: as §1
Assay [17] deals with Pseudomonas aeruginosa. The assay can be described thus: Antimicrobial activity against Pseudomonas aeruginosa RCMB 102002 at 2.5 mg/ml by agar diffusion technique. In a few lines:
as §1

Assay [18] has as its system Pseudomonas aeruginosa. As to the kind of experiment: Antimicrobial activity against Pseudomonas aeruginosa RCMB 102002 at 5 mg/ml by agar diffusion technique. In a few lines:
as §1

Assay [19] relates to Bacillus subtilis. As to the kind of experiment: Antimicrobial activity against Bacillus subtilis RCMB 101001 at 1 mg/ml by agar diffusion technique. In a few lines: as §1
In assay [20] the test system is Bacillus subtilis. As to the kind of experiment: Antimicrobial activity against Bacillus subtilis RCMB 101001 at 2.5 mg/ml by agar diffusion technique. The essentials:
as §1

Assay [21] relates to Bacillus subtilis. As to the kind of experiment: Antimicrobial activity against Bacillus subtilis RCMB 101001 at 5 mg/ml by agar diffusion technique. In a few lines: as §1
The test system of assay [22] is Escherichia coli. The assay can be described thus: Antimicrobial activity against Escherichia coli RCMB 103001 at 1 mg/ml by agar diffusion technique. The essentials:
as §1

Assay [23] concerns Escherichia coli. The assay can be described thus: Antimicrobial activity against Escherichia coli RCMB 103001 at 2.5 mg/ml by agar diffusion technique. In a few lines: as §1
In assay [24] the test system is Escherichia coli. As to the kind of experiment: Antimicrobial activity against Escherichia coli RCMB 103001 at 5 mg/ml by agar diffusion technique. The essentials:
as §1

Regarding `Nn1c(SCCCSc2nnc(-c3cccnc3)n2N)nnc1-c1cccnc1`, the zone of inhibition at 1000 µg/mL (in the assay on Aspergillus fumigatus [1]; with Penicillium italicum [4]; in assay [7]; in the assay with Candida albicans [10]; in the assay on Staphylococcus aureus [13]; with Pseudomonas aeruginosa [16]) was 0 mm throughout. The zone of inhibition at 1000 µg/mL in the assay on Bacillus subtilis [19] and in the assay on Escherichia coli [22] was 0 mm in each case. In addition, the zone of inhibition at 2500 µg/mL with Aspergillus fumigatus [2] stood at 1 mm; with Penicillium italicum [5], 0 mm; in [8] it was 0 mm; in the assay on Candida albicans [11], 0 mm; in the assay with Staphylococcus aureus [14], 0 mm; in the assay with Pseudomonas aeruginosa [17] it was 0 mm. Further, the zone of inhibition at 2500 µg/mL in the assay on Bacillus subtilis [20] and in the assay with Escherichia coli [23] was 0 mm each time. The zone of inhibition at 5000 µg/mL is 1 mm in the assay with Aspergillus fumigatus [3]; 0 mm in the assay on Penicillium italicum [6]; 1 mm in assay [9]; 1 mm in the assay on Candida albicans [12]; 0 mm with Staphylococcus aureus [15]; 0 mm in the assay on Pseudomonas aeruginosa [18]. In addition, the zone of inhibition at 5000 µg/mL with Bacillus subtilis [21] and with Escherichia coli [24] was 0 mm throughout.
Turning to `Nn1c(SCCCCSc2nnc(-c3cccnc3)n2N)nnc1-c1cccnc1`, the zone of inhibition at 1000 µg/mL amounted to 0 mm in the assay with Aspergillus fumigatus [1]; 0 mm with Penicillium italicum [4]; 1 mm in assay [7]; 0 mm with Candida albicans [10]; 0 mm with Staphylococcus aureus [13]; 0 mm with Pseudomonas aeruginosa [16]. The zone of inhibition at 1000 µg/mL with Bacillus subtilis [19] and with Escherichia coli [22] was 0 mm in each case. Further, the zone of inhibition at 2500 µg/mL turned out to be 0 mm with Aspergillus fumigatus [2]; 0 mm in the assay on Penicillium italicum [5]; 1 mm in assay [8]; 0 mm in the assay with Candida albicans [11]; 1 mm in the assay on Staphylococcus aureus [14]; 0 mm with Pseudomonas aeruginosa [17]. Moreover, the zone of inhibition at 2500 µg/mL is 1 mm in the assay with Bacillus subtilis [20] and 0 mm in the assay with Escherichia coli [23]. Also, the zone of inhibition at 5000 µg/mL is 0 mm in the assay on Aspergillus fumigatus [3]; 0 mm with Penicillium italicum [6]; 1 mm in assay [9]; 0 mm in the assay on Candida albicans [12]; 1 mm in the assay with Staphylococcus aureus [15]; 0 mm in the assay on Pseudomonas aeruginosa [18]. Moreover, the figures for the zone of inhibition at 5000 µg/mL in the assay on Bacillus subtilis [21] and in the assay on Escherichia coli [24] were 1 mm and 0 mm, respectively.
For `Oc1ccccc1/C=N\n1c(SCCSc2nnc(-c3cccnc3)n2/N=C\c2ccccc2O)nnc1-c1cccnc1`, the zone of inhibition at 1000 µg/mL (with Aspergillus fumigatus [1]; with Penicillium italicum [4]; in assay [7]; in the assay on Candida albicans [10]; with Staphylococcus aureus [13]; with Pseudomonas aeruginosa [16]) was 0 mm each time. The zone of inhibition at 1000 µg/mL in the assay with Bacillus subtilis [19] and in the assay with Escherichia coli [22] was 0 mm each time. In addition, the zone of inhibition at 2500 µg/mL in the assay with Aspergillus fumigatus [2] was determined as 0 mm; in the assay with Penicillium italicum [5] it was 0 mm; in assay [8], 1 mm; in the assay with Candida albicans [11] it was 0 mm; in the assay with Staphylococcus aureus [14], 0 mm; in the assay on Pseudomonas aeruginosa [17], 0 mm. Further, the zone of inhibition at 2500 µg/mL in the assay with Bacillus subtilis [20] and in the assay with Escherichia coli [23] was 0 mm each time. Further, the zone of inhibition at 5000 µg/mL in the assay on Aspergillus fumigatus [3] was 0 mm; in the assay with Penicillium italicum [6], 1 mm; in [9], 1 mm; with Candida albicans [12], 0 mm; in the assay with Staphylococcus aureus [15], 0 mm; with Pseudomonas aeruginosa [18], 0 mm. Further, the figures for the zone of inhibition at 5000 µg/mL in the assay on Bacillus subtilis [21] and in the assay with Escherichia coli [24] were 1 mm and 0 mm, respectively.
On to `C1=N\n2c(nnc2-c2cccnc2)SCCCCSc2nnc(-c3cccnc3)n2/N=C\c2ccccc2OCCOCCOCCOc2ccccc2/1`, for which the zone of inhibition at 1000 µg/mL (with Aspergillus fumigatus [1]; in the assay on Penicillium italicum [4]; in [7]; with Candida albicans [10]; in the assay on Staphylococcus aureus [13]; in the assay on Pseudomonas aeruginosa [16]) was 0 mm in each case. For the same compound, the zone of inhibition at 1000 µg/mL in the assay with Bacillus subtilis [19] and in the assay on Escherichia coli [22] was 0 mm each time. Further, the zone of inhibition at 2500 µg/mL worked out at 0 mm in the assay with Aspergillus fumigatus [2]; 0 mm in the assay on Penicillium italicum [5]; 0 mm in assay [8]; 0 mm with Candida albicans [11]; 0 mm in the assay on Staphylococcus aureus [14]; 1 mm in the assay on Pseudomonas aeruginosa [17]. Further, the zone of inhibition at 2500 µg/mL in the assay with Bacillus subtilis [20] is 0 mm; with Escherichia coli [23], 1 mm. In addition, the zone of inhibition at 5000 µg/mL with Aspergillus fumigatus [3] is 0 mm; in the assay with Penicillium italicum [6], 0 mm; in assay [9] it was 1 mm; in the assay on Candida albicans [12], 0 mm; in the assay with Staphylococcus aureus [15], 1 mm; in the assay with Pseudomonas aeruginosa [18] it was 1 mm. Moreover, the zone of inhibition at 5000 µg/mL was 0 mm in the assay with Bacillus subtilis [21] and 1 mm in the assay with Escherichia coli [24].
With `OC1COc2ccccc2/C=N\n2c(nnc2-c2cccnc2)SCCCSc2nnc(-c3cccnc3)n2/N=C\c2ccccc2OC1`, the zone of inhibition at 1000 µg/mL (in the assay on Aspergillus fumigatus [1]; with Penicillium italicum [4]; in assay [7]; in the assay with Candida albicans [10]; with Staphylococcus aureus [13]; in the assay on Pseudomonas aeruginosa [16]) was 0 mm each time. Also, the zone of inhibition at 1000 µg/mL in the assay with Bacillus subtilis [19] amounted to 1 mm; with Escherichia coli [22] it was 0 mm. Also, the zone of inhibition at 2500 µg/mL is 0 mm in the assay on Aspergillus fumigatus [2]; 1 mm in the assay on Penicillium italicum [5]; 1 mm in assay [8]; 1 mm with Candida albicans [11]; 0 mm in the assay on Staphylococcus aureus [14]; 0 mm with Pseudomonas aeruginosa [17]. Besides, the zone of inhibition at 2500 µg/mL in the assay on Bacillus subtilis [20] was determined as 1 mm; in the assay on Escherichia coli [23] it was 0 mm. Further, the zone of inhibition at 5000 µg/mL is 0 mm in the assay on Aspergillus fumigatus [3]; 1 mm in the assay on Penicillium italicum [6]; 1 mm in [9]; 1 mm in the assay with Candida albicans [12]; 0 mm in the assay on Staphylococcus aureus [15]; 0 mm in the assay on Pseudomonas aeruginosa [18]. Moreover, the zone of inhibition at 5000 µg/mL with Bacillus subtilis [21] stood at 6 mm; in the assay with Escherichia coli [24], 0 mm.
On to `OC1COc2ccccc2/C=N\n2c(nnc2-c2cccnc2)SCCCCSc2nnc(-c3cccnc3)n2/N=C\c2ccccc2OC1`, for which the zone of inhibition at 1000 µg/mL (with Aspergillus fumigatus [1]; in the assay on Penicillium italicum [4]; in assay [7]; in the assay with Candida albicans [10]; in the assay with Staphylococcus aureus [13]; in the assay on Pseudomonas aeruginosa [16]) was 0 mm throughout. Also, the figures for the zone of inhibition at 1000 µg/mL in the assay with Bacillus subtilis [19] and in the assay with Escherichia coli [22] were 1 mm and 0 mm, respectively. The zone of inhibition at 2500 µg/mL (in the assay on Aspergillus fumigatus [2]; in the assay with Penicillium italicum [5]; in assay [8]; in the assay on Candida albicans [11]; in the assay with Staphylococcus aureus [14]; in the assay with Pseudomonas aeruginosa [17]) was 0 mm in each case. Further, the zone of inhibition at 2500 µg/mL in the assay on Bacillus subtilis [20] is 1 mm; with Escherichia coli [23] it was 0 mm. The zone of inhibition at 5000 µg/mL turned out to be 0 mm with Aspergillus fumigatus [3]; 0 mm with Penicillium italicum [6]; 0 mm in assay [9]; 0 mm in the assay on Candida albicans [12]; 1 mm with Staphylococcus aureus [15]; 0 mm in the assay on Pseudomonas aeruginosa [18]. The zone of inhibition at 5000 µg/mL with Bacillus subtilis [21] was 1 mm; in the assay with Escherichia coli [24], 0 mm.
